# Results as given in ChEMBL document CHEMBL4130346, “New quinoline-arylamidine hybrids: Synthesis, DNA/RNA binding and antitumor activity” (Eur J Med Chem, 2017).
# Active and inactive are the calls of the source. No cut-off for these calls is given here.
# Legend:
# K562 [1] = test: Growth inhibition of human K562 cells after 72 hrs by MTT assay; assay type: functional; details: K562, 72 h
# In short: (§1)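 Leukemia cells (1x10^5 cells/cm3) were exposed to compound for 72 h, then MTT (5 mg/cm3) was added for 4 h. Formazan was dissolved with 10% SDS in 0.01 mol dm-3 HCl and absorbance read at 595 nm. Percent growth was taken versus untreated control minus background. GI50 came from a variable-slope fit, as mean ± SD of three independent experiments in triplicate.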
# [2] = Solubility of the compound in water; assay type: physicochemical
# Calf thymus DNA [3] = test: Binding affinity to calf thymus DNA assessed as hypochromic effect by UV-vis spectrophotometric method; assay type: nucleic-acid assay; details: Bos taurus
# In short: (§2)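 UV-Vis titration at room temperature in Na cacodylate buffer (I = 0.05 mol dm-3, pH 7.0). Portions of ct-DNA or polyA-polyU were added to a fixed compound concentration until saturation, with dilution correction. Polynucleotide was measured as phosphate. Ks and n were obtained by Scatchard analysis, together with the hypochromic change at the absorption maximum.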
# [4] = Binding affinity to polyA-polyU (unknown origin) assessed as change in melting temperature at 0.3 compound to ds-polynucleotide ratio by spectrophotometric method
# In short: (§3)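 Thermal melting of ct-DNA (sonicated, filtered) or polyA-polyU in Na cacodylate buffer, I = 0.05 mol dm-3, pH 7.0, at given r = [compound]/[polynucleotide]; polynucleotide as phosphate concentration. Tm from maximum of first derivative, checked by tangent method. ΔTm = Tm(complex) − Tm(free nucleic acid), average of at least two measurements, error ±0.5 °C.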
# Calf thymus DNA [5] = test: Binding affinity to calf thymus DNA by UV-vis spectrophotometric method; assay type: nucleic-acid assay; details: Bos taurus; in short: as §2
# [6] = Induction of polyA-polyU (unknown origin) intercalation at 0.1, 0.3, 0.5, 0.7 compound to ds-polynucleotide ratio by CD-spectrophotometric method
# In short: (§4)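 Induced CD spectra were recorded in 1 cm quartz cuvettes in Na cacodylate buffer (I = 0.05 mol dm-3, pH 7.0) with ct-DNA or polyA-polyU. Compound was added at r = [compound]/[polynucleotide] = 0.1, 0.3, 0.5 and 0.7. The CD signal was followed as a function of r.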
# Calf thymus DNA [7] = test: Binding affinity to calf thymus DNA assessed as change in melting temperature at 0.5 compound to ds-polynucleotide ratio by spectrophotometric method; assay type: nucleic-acid assay; details: Bos taurus; in short: as §3
# [8] = Growth inhibition of MDCK1 cells after 72 hrs by MTT assay; parameters: species or system Canis lupus familiaris; details: dog
# In short: (§5)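 Adherent cells (2x10^4 cells/cm3) attached overnight, then were exposed to compound for 72 h. Medium was replaced with 5 mg/cm3 MTT, formazan was dissolved in DMSO and absorbance read at 595 nm. Percent growth was taken relative to untreated control minus background. GI50 came from a variable-slope log-inhibitor fit, as mean ± SD of three independent experiments in triplicate.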
# Calf thymus DNA [9] = test: Binding affinity to calf thymus DNA assessed as change in melting temperature at 0.3 compound to ds-polynucleotide ratio by spectrophotometric method; assay type: nucleic-acid assay; details: Bos taurus; in short: as §3
# Raji = test: Growth inhibition of human Raji cells after 72 hrs by MTT assay; assay type: functional; in short: as §1
# [10] = Binding affinity to polyA-polyU (unknown origin) by UV-vis spectrophotometric method; in short: as §2
# Calf thymus DNA [11] = test: Binding affinity to calf thymus DNA assessed as change in melting temperature at 0.1 compound to ds-polynucleotide ratio by spectrophotometric method; assay type: nucleic-acid assay; details: Bos taurus; in short: as §3
# [12] = Binding affinity to polyA-polyU (unknown origin) assessed as change in melting temperature at 0.1 compound to ds-polynucleotide ratio by spectrophotometric method; in short: as §3
# [13] = Binding affinity to polyA-polyU (unknown origin) assessed as hypochromic effect by UV-vis spectrophotometric method; in short: as §2
# Calf thymus DNA [14] = test: Binding affinity to calf thymus DNA minor groove at 0.1, 0.3, 0.5, 0.7 compound to ds-polynucleotide ratio by CD-spectrophotometric method; assay type: nucleic-acid assay; details: Bos taurus; in short: as §4
# HeLa = test: Growth inhibition of human HeLa cells after 72 hrs by MTT assay; assay type: functional; in short: as §5
# [15] = Binding affinity to polyA-polyU (unknown origin) assessed as change in melting temperature at 0.5 compound to ds-polynucleotide ratio by spectrophotometric method; in short: as §3
# [16] = Chemical stability in aqueous solution after several weeks; assay type: physicochemical; details: buffer
# In short: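 Aqueous compound solutions were monitored for several weeks by UV-Vis absorbance at 220-900 nm. Linearity with concentration was checked up to 3.5 × 10^-5 mol dm-3, and spectra were recorded at 25–90 °C with reproducibility checked on cooling to 25 °C.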
# Caco-2 = test: Growth inhibition of human Caco2 cells after 72 hrs by MTT assay; assay type: functional; details: Caco-2, 72 h; in short: as §5
# Calf thymus DNA [17] = test: Disruption of calf thymus DNA helix at 0.1, 0.3, 0.5, 0.7 compound to ds-polynucleotide ratio by CD-spectrophotometric method; assay type: nucleic-acid assay; details: Bos taurus; in short: as §4
# [18] = Solubility of the compound in DMSO; assay type: physicochemical
# K562 [19] = test: Cell cycle arrest in human K562 cells assessed as decrease in cell levels at S phase at 10^-5 mol/dm'3 after 24 hrs by propidium iodide staining-based flow cytometric method; assay type: functional
# [20] = Binding affinity to polyA-polyU (unknown origin) major groove at 0.1, 0.3, 0.5, 0.7 compound to ds-polynucleotide ratio by CD-spectrophotometric method; in short: as §4
Structure (SMILES),GI50 (K562 [1]),solubility [2],Activity (Calf thymus DNA [3]),ΔTm [4],log Ks (Calf thymus DNA [5]),Activity [6],ΔTm (Calf thymus DNA [7]),GI50 at 72 h [8],ΔTm (Calf thymus DNA [9]),GI50 (Raji),log Ks [10],ΔTm (Calf thymus DNA [11]),ΔTm [12],Activity [13],Activity (Calf thymus DNA [14]),GI50 (HeLa),ΔTm [15],Stability [16],GI50 (Caco-2),solubility [18],further results
Cl.Cl.Clc1ccc2c(Oc3ccc(-c4nc5ccc(C6=NCCCN6)cc5[nH]4)cc3)ccnc2c1,21.6 µM,1000 µM,25.5%,1.98 °C,6.96,Active,3.89 °C,67.1 µM,3.31 °C,50.5 µM,7.29,3.3 °C,2.84 °C,15.5%,Active,64.4 µM,1.82 °C,Stable,34.5 µM,,
Cl.Cl.N=C(NC1CCCC1)c1ccc2nc(-c3ccc(Oc4ccnc5cc(Cl)ccc45)cc3)[nH]c2c1,54.6 µM,1000 µM,36.7%,4.06 °C,6.23,Active,3.07 °C,55.5 µM,2.91 °C,41.5 µM,6.31,1.41 °C,0.18 °C,22.8%,Active,61.9 µM,6.82 °C,Stable,47.4 µM,,
Cl.Cl.Cl.N=C(N)c1ccc2nc(-c3ccc(Oc4ccnc5cc(Cl)ccc45)cc3)[nH]c2c1,> 100 µM,1000 µM,79.8%,0.72 °C,6.83,Active,2.9 °C,> 100 µM,2.84 °C,111 µM,6.43,2.07 °C,2.98 °C,6.9%,Active,> 100 µM,0.21 °C,Stable,82.9 µM,,
N#Cc1ccc2nc(-c3ccc(OCCNc4ccnc5cc(Cl)ccc45)cc3)[nH]c2c1,7.8 µM,,,,,,2.6 °C,22.1 µM,2.58 °C,5.2 µM,,3.96 °C,,,Active,56.6 µM,,Stable,28.3 µM,1000 µM,Activity (Calf thymus DNA [17]): Active
N#Cc1ccc(Oc2ccnc3cc(Cl)ccc23)cc1,86.7 µM,,,,,,,88.5 µM,,91.4 µM,,,,,,> 100 µM,,Stable,> 100 µM,1000 µM,
CC(C)CNC(=N)c1ccc2nc(-c3ccc(Oc4ccnc5cc(Cl)ccc45)cc3)[nH]c2c1.Cl.Cl.Cl,59.7 µM,1000 µM,60.2%,0.78 °C,5.88,Active,2.08 °C,53.5 µM,1.41 °C,46.7 µM,6.05,1.07 °C,1.64 °C,17.9%,Active,57 µM,0.25 °C,Stable,43.2 µM,,
CC(C)NC(=N)c1ccc2nc(-c3ccc(Oc4ccnc5cc(Cl)ccc45)cc3)[nH]c2c1.Cl.Cl.Cl,69 µM,1000 µM,60%,1.32 °C,7.87,Active,2.24 °C,61.8 µM,1.75 °C,48.2 µM,5.36,1.07 °C,-0.44 °C,26.8%,Active,51.3 µM,0.43 °C,Stable,53.3 µM,,
Cl.Cl.Cl.N=C(NC1CCCC1)c1ccc2nc(-c3ccc(OCCNc4ccnc5cc(Cl)ccc45)cc3)[nH]c2c1,11.4 µM,1000 µM,24.4%,1.14 °C,6.29,,7.8 °C,99.2 µM,7.8 °C,17.1 µM,6.81,3.71 °C,3.02 °C,49.7%,Active,> 100 µM,4.67 to 35.4 °C,Stable,> 100 µM,,Activity (Calf thymus DNA [17]): Active; Activity (K562 [19]): Active; Activity [20]: Active
N#Cc1ccc2nc(-c3ccc(Oc4ccnc5cc(Cl)ccc45)cc3)[nH]c2c1,> 100 µM,,,,,,,93.1 µM,,> 100 µM,,,,,Active,> 100 µM,,Stable,> 100 µM,1000 µM,
Cl.Cl.Clc1ccc2c(Oc3ccc(-c4nc5ccc(C6=NCCN6)cc5[nH]4)cc3)ccnc2c1,27.6 µM,1000 µM,68.5%,0.78 °C,5.76,Active,4.08 °C,77.1 µM,3.2 °C,40.6 µM,,1.6 °C,-0.16 °C,69.7%,Active,> 100 µM,1.12 °C,Stable,36.8 µM,,
